Source: ChEMBL document CHEMBL1130160 (J Med Chem, 1997)

How the values were obtained:
Estrogen receptor = Estrogen receptor (Homo sapiens, UniProt Q92731+P03372); conditions: mcf7
Rattus norvegicus [1] = assay: Minimum effective dose at which significant increase in uterine eosinophil peroxidase (EPO) activity in rat was determined (in vivo); format: functional; conditions: read-out: MED
Rattus norvegicus [2] = assay: Minimum effective dose at which significant increase in uterine weight/body weight in rat was determined (in vivo); format: functional; conditions: read-out: MED
Summary of the method: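 In 75-day OVX Sprague–Dawley rats dosed orally for 4 days, beginning 2 weeks post-ovariectomy with 5–6 rats per group, whole uteri were weighed the morning after fasting. MED is the lowest dose giving a significant (p≤0.05) rise in uterine weight/body weight, expressed as % increase over OVX controls ±SE.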

Rattus norvegicus [3] = assay: Percent decrease in serum cholesterol relative to OVX control at 1 mg/kg in rat; format: functional
Summary of the method: (§1)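 OVX Sprague–Dawley rats (75 days old), 5–6 per group, dosed once daily by oral gavage for 4 consecutive days, starting 14 days after ovariectomy. Vehicle was 20% β-hydroxycyclodextrin at 1 mL/kg, or 1.5% carboxymethylcellulose in some cases. Rats were fasted after the last dose and bled by cardiac puncture next morning.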

Rattus norvegicus [4] = assay: Dose required to reduce serum cholesterol by 50% relative to OVX controls was determined (in vivo); format: functional
Summary of the method: as §1

Rattus norvegicus [5] = assay: Percent decrease in serum cholesterol relative to OVX control at 10 mg/kg in rat was determined (in vivo); format: functional
Summary of the method: as §1

Rattus norvegicus [6] = assay: Percent decrease in serum cholesterol relative to OVX control at 0.1 mg/kg in rat was determined (in vivo); format: functional
Summary of the method: as §1

| IC50 (Estrogen receptor) [µM] | SMILES | minimal effective dose (Rattus norvegicus [1]) [mg/kg] | minimal effective dose (Rattus norvegicus [2]) [mg/kg] | Decrease (Rattus norvegicus [3]) [%] | ED50 (Rattus norvegicus [4]) [mg/kg] | Decrease (Rattus norvegicus [5]) [%] | Decrease (Rattus norvegicus [6]) [%] |
| --- | --- | --- | --- | --- | --- | --- | --- |
| 0.002 | COc1cc(O)ccc1-c1sc2cc(O)ccc2c1C(=O)c1ccc(OCCN2CCCCC2)cc1 | 1 | 0.1 | 79 | < 0.1 | – | – |
| 0.35 | COc1ccc(-c2sc3c(OC)c(OC)c(OC)cc3c2C(=O)c2ccc(OCCN3CCCCC3)cc2)cc1.Cl | – | – | – | – | – | – |
| 0.1 | Cc1c(O)cc(C)c2c(C(=O)c3ccc(OCCN4CCCCC4)cc3)c(-c3ccc(O)cc3)sc12 | – | – | – | – | – | – |
| – | C#Cc1ccc(-c2sc3cc(O)ccc3c2C(=O)c2ccc(OCCN3CCCCC3)cc2)cc1 | > 10 | > 10 | 32.7 | > 10 | 35.8 | 9.1 |
| 0.4 | O=C(c1ccc(OCCN2CCCCC2)cc1)c1c(-c2ccc(O)cc2)sc2cc(O)c(O)cc12 | – | – | – | – | – | – |
| – | O=C(O)c1ccc(-c2sc3cc(O)ccc3c2C(=O)c2ccc(OCCN3CCCCC3)cc2)cc1 | > 10 | > 10 | -8.8 | – | 24.6 | 3.1 |
| 0.002 | Cc1cc(O)ccc1-c1sc2cc(O)ccc2c1C(=O)c1ccc(OCCN2CCCCC2)cc1 | > 10 | 0.1 | – | 0.4 | – | – |
| 0.01 | O=C(c1ccc(OCCN2CCCCC2)cc1)c1c(-c2ccccc2O)sc2cc(O)ccc12 | > 10 | > 10 | – | > 10 | – | 7.8 |
| – | NC(=O)c1ccc(-c2sc3cc(O)ccc3c2C(=O)c2ccc(OCCN3CCCCC3)cc2)cc1 | > 10 | > 10 | -21.3 | – | 10 | -3.2 |
| 0.0007 | Cc1ccccc1-c1sc2cc(O)ccc2c1C(=O)c1ccc(OCCN2CCCCC2)cc1 | > 10 | 10 | – | > 10 | – | – |
| 0.5 | O=C(c1ccc(OCCN2CCCCC2)cc1)c1c(-c2ccc([N+](=O)[O-])cc2)sc2cc(O)ccc12 | – | – | – | – | – | – |
| > 1 | COc1ccc2c(C(=O)c3ccc(OCCN4CCCCC4)cc3)c(-c3ccccc3)sc2c1 | – | – | – | – | – | – |
| – | Cc1cc2c(C(=O)c3ccc(OCCN4CCCCC4)cc3)c(-c3ccc(O)cc3)sc2cc1O | > 10 | > 10 | 42.2 | 5.4 | 43.7 | -4.3 |
| 0.0025 | O=C(c1ccc(OCCN2CCCCC2)cc1)c1c(-c2cccc(F)c2)sc2cc(O)ccc12 | > 10 | 0.1 | 62 | 1 | – | – |
| 0.6 | COc1ccc2c(C(=O)c3ccc(OCCN4CCCCC4)cc3)c(-c3ccc(CO)cc3)sc2c1 | – | – | – | – | – | – |
| 0.1 | COc1ccc(-c2sc3ccccc3c2C(=O)c2ccc(OCCN3CCCCC3)cc2)cc1.O=C(O)CC(O)(CC(=O)O)C(=O)O | – | – | – | – | – | – |
| 0.35 | O=C(c1ccc(OCCN2CCCCC2)cc1)c1c(-c2ccc(O)cc2)sc2cc(O)cc(O)c12 | – | – | – | – | – | – |
| 0.001 | Cc1cc(-c2sc3cc(O)ccc3c2C(=O)c2ccc(OCCN3CCCCC3)cc2)ccc1O | > 10 | > 10 | 73.9 | 1 | – | 28.4 |
| 0.5 | Cc1cc2c(C(=O)c3ccc(OCCN4CCCCC4)cc3)c(-c3ccc(O)cc3)sc2c(C)c1O | – | – | – | – | – | – |

| SMILES | IC50 (Estrogen receptor) [µM] | minimal effective dose (Rattus norvegicus [1]) [mg/kg] | minimal effective dose (Rattus norvegicus [2]) [mg/kg] | Decrease (Rattus norvegicus [3]) [%] | ED50 (Rattus norvegicus [4]) [mg/kg] | Decrease (Rattus norvegicus [5]) [%] | Decrease (Rattus norvegicus [6]) [%] |
| --- | --- | --- | --- | --- | --- | --- | --- |
| O=C(c1ccc(OCCN2CCCCC2)cc1)c1c(-c2ccc(O)cc2)sc2cc(O)c3ccccc3c12 | 0.5 | – | – | – | – | – | – |
| COc1ccc2c(C(=O)c3ccc(OCCN4CCCCC4)cc3)c(-c3ccc4c(c3)OCO4)sc2c1 | 0.5 | – | – | – | – | – | – |
| O=C(c1ccc(OCCN2CCCCC2)cc1)c1c(-c2ccc3ccccc3c2)sc2cc(O)ccc12 | 0.08 | 0.1 | 0.1 | – | 0.2 | – | – |
